“And” between values parts separate entries of the source, which are not always exact repeats. Equal entries are not always repeated.
Tests used:
[1] = species on record: Canis familiaris; assay: In vitro electrophysiological evaluation in canine cardiac ventricular muscle reported as % change for the functional refractory period (FRP) at 10 uM at concentration range of 0.1-10 uM; set-up: species or system Canis lupus familiaris, Muscle tissue
Method in brief: (§1)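 Canine right ventricle and papillary muscle strips in oxygenated Tyrode's solution, fitted with stimulating and recording electrodes. The extra-stimulus conduction-interval method was adapted for in vitro use. FRP and CT were read from a conduction-interval curve before and after various compound concentrations, and expressed as percent change from control. Compounds were taken from 10 mM deionized-water stock into Tyrode's. Each strip was used once as its own control.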

[2] = species on record: Canis familiaris; assay: In vitro electrophysiological evaluation in canine cardiac ventricular muscle reported as % change for the functional refractory period (FRP) at 10 uM at concentration range of 0.1-30 uM; set-up: species or system Canis lupus familiaris, Muscle tissue; method in brief: as §1
[3] = species on record: Canis familiaris; assay: In vitro electrophysiological evaluation in canine cardiac Purkinje fibres reported as percent change Vmax at 10 uM at concentration range of 0.1-30 uM; Minimal (<10% decrease or increase in V max).; assay type: functional, organism-based; conditions: Canis lupus familiaris, Purkinje fiber
Method in brief: (§2)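 Canine cardiac Purkinje fibres, intracellular microelectrode recording, paced at a basic cycle length of 1 s. APD95 and Vmax read simultaneously. Compound: 10 mM stock in deionized water, diluted into Tyrode's solution, tested over the stated concentration range. Each fibre used once as its own control. Result is % change from control, given at 10 µM or as the maximum with its concentration. M = <10% decrease or an increase in Vmax.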

[4] = test system: Canis familiaris; assay: Conduction time was determined by intraduodenal administration of 30 mg/kg (high dose) of compound in anesthetized dogs. Value was reported for experiment 1; assay type: functional, Canis lupus familiaris
Method in brief: (§3)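 Anesthetized dogs; compound given intraduodenally, generally as two doses, the second a cumulative (high) dose. LV functional refractory period and conduction time measured 15, 30 and 45 min after dosing; heart rate and blood pressure measured during nonpacing intervals. Values are % change from control, given per individual animal. Active if FRP or CT prolonged by ≥12%.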

[5] = species on record: Canis familiaris; assay: In vitro electrophysiological evaluation in canine cardiac ventricular muscle reported as maximum % change for functional refractory period (FRP) at 0.1-30 uM concentration range; concentration at which it occurred is 30 uM.; set-up: species or system Canis lupus familiaris, Muscle tissue; method in brief: as §1
[6] = test system: Canis familiaris; assay: Heart rate was determined by intraduodenal administration of 30 mg/kg (high dose) of compound in anesthetized dogs. Value was reported for experiment 1; assay type: functional, Canis lupus familiaris; method in brief: as §3
[7] = species on record: Canis familiaris; assay: In vitro electrophysiological evaluation in canine cardiac ventricular muscle reported as maximum % change for conduction time(CT) at 0.1-10 uM concentration range; Minimal (<10% decrease or increase in CT).; assay type: functional, Canis lupus familiaris, Muscle tissue; method in brief: as §1
[8] = test system: Canis familiaris; assay: Mean arterial blood pressure was determined by intraduodenal administration of 10 mg/kg (low dose)of compound in anesthetized dogs. Value was reported for experiment 1; assay type: functional, Canis lupus familiaris
[9] = test system: Canis familiaris; assay: Left ventricular refractory period was determined by intraduodenal administration of 10 mg/kg (low dose) of compound in anesthetized dogs. Value was reported for experiment 1; assay type: functional, Canis lupus familiaris, Cardiac ventricle
Method in brief: (§4)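 Anesthetized dogs received two intraduodenal doses, the second cumulative (low dose/high dose). Left ventricular FRP and CT were measured 15, 30 and 45 min after dosing. Heart rate and mean blood pressure were taken during nonpacing intervals. Values are percent change from control. The vehicle was 5% dextrose in water/tragacanth. Activity was defined as ≥12% prolongation of FRP or CT.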

[10] = species on record: Canis familiaris; assay: In vitro electrophysiological evaluation in canine cardiac ventricular muscle reported as % change for conduction time(CT) at 10 uM at 0.1-30 uM concentration range; Minimal (<10% decrease or increase in CT).; assay type: functional, Canis lupus familiaris, Muscle tissue
[11] = species on record: Canis familiaris; assay: In vitro electrophysiological evaluation in canine cardiac Purkinje fibres reported as percent change Vmax at 10 uM at concentration range of 0.1-30 uM; assay type: functional; conditions: Canis lupus familiaris, Purkinje fiber; method in brief: as §2
[12] = species on record: Canis familiaris; assay: In vitro electrophysiological evaluation in canine cardiac ventricular muscle reported as maximum % change for functional refractory period (FRP) at 0.1-10 uM concentration range; concentration at which it occurred is 1 uM.; set-up: species or system Canis lupus familiaris, Muscle tissue; method in brief: as §1
[13] = test system: Canis familiaris; assay: Mean arterial blood pressure was determined by intraduodenal administration of 30 mg/kg (high dose) of compound in anesthetized dogs. Value was reported for experiment 1; assay type: functional, Canis lupus familiaris
[14] = test system: Canis familiaris; assay: Conduction time was determined by intraduodenal administration of 10 mg/kg (low dose)of compound in anesthetized dogs. Value was reported for experiment 2; assay type: functional, Canis lupus familiaris; method in brief: as §3
[15] = test system: Canis familiaris; assay: Mean arterial blood pressure was determined by intraduodenal administration of 10 mg/kg (low dose)of compound in anesthetized dogs. Value was reported for experiment 2; assay type: functional, Canis lupus familiaris
[16] = species on record: Canis familiaris; assay: In vitro electrophysiological evaluation in canine cardiac Purkinje fibres reported as % change for action potential duration at a concentration of 10 uM; assay type: functional, Canis lupus familiaris, Purkinje fiber; method in brief: as §2
[17] = species on record: Canis familiaris; assay: In vitro electrophysiological evaluation in canine cardiac Purkinje fibres reported as % change for action potential duration at 10 uM at 0.1-30 uM concentration range; assay type: functional, Canis lupus familiaris, Purkinje fiber; method in brief: as §2
[18] = test system: Canis familiaris; assay: Heart rate was determined by intraduodenal administration of 10 mg/kg (low dose) of compound in anesthetized dogs. Value was reported for experiment 1; assay type: functional, Canis lupus familiaris; method in brief: as §3
[19] = test system: Canis familiaris; assay: Conduction time was determined by intraduodenal administration of 10 mg/kg (low dose) of compound in anesthetized dogs. Value was reported for experiment 1; assay type: functional, Canis lupus familiaris; method in brief: as §3
[20] = species on record: Canis familiaris; assay: In vitro electrophysiological evaluation in canine cardiac ventricular muscle reported as % change for conduction time(CT) at 10 uM at 0.1-10 uM concentration range; Minimal (<10% decrease or increase in CT).; assay type: functional, Canis lupus familiaris, Muscle tissue
[21] = test system: Canis familiaris; assay: Heart rate was determined by intraduodenal administration of 30 mg/kg (high dose) of compound in anesthetized dogs. Value was reported for experiment 2; assay type: functional, Canis lupus familiaris; method in brief: as §3
[22] = test system: Canis familiaris; assay: Heart rate was determined by intraduodenal administration of 10 mg/kg (low dose) of compound in anesthetized dogs. Value was reported for experiment 2; assay type: functional, Canis lupus familiaris; method in brief: as §3
[23] = species on record: Canis familiaris; assay: In vitro electrophysiological activity in canine cardiac occurred is 1 uM; assay type: functional, Canis lupus familiaris, Heart
[24] = test system: Canis familiaris; assay: Mean arterial blood pressure was determined by intraduodenal administration of 30 mg/kg (high dose) of compound in anesthetized dogs. Value was reported for experiment 2; assay type: functional, Canis lupus familiaris
[25] = species on record: Canis familiaris; assay: In vitro electrophysiological evaluation in canine cardiac ventricular muscle reported as maximum % change for functional refractory period (FRP) at 0.1-30 uM concentration range; concentration at which it occurred is 1 uM.; set-up: species or system Canis lupus familiaris, Muscle tissue; method in brief: as §1
[26] = species on record: Canis familiaris; assay: In vitro electrophysiological evaluation in canine cardiac occurred is 30 uM; assay type: functional; conditions: Canis lupus familiaris; Heart
[27] = test system: Canis familiaris; assay: Left ventricular refractory period was determined by intraduodenal administration of 30 mg/kg (high dose) of compound in anesthetized dogs. Value was reported for experiment 1; assay type: functional, Canis lupus familiaris, Cardiac ventricle; method in brief: as §4
[28] = test system: Canis familiaris; assay: Conduction time was determined by intraduodenal administration of 30 mg/kg (high dose)of compound in anesthetized dogs. Value was reported for experiment 2; assay type: functional, Canis lupus familiaris; method in brief: as §3
[29] = test system: Canis familiaris; assay: Left ventricular refractory period was determined by intraduodenal administration of 30 mg/kg (high dose) of compound in anesthetized dogs. Value was reported for experiment 2; assay type: functional, Canis lupus familiaris, Cardiac ventricle; method in brief: as §4
[30] = species on record: Canis familiaris; assay: In vitro electrophysiological evaluation in canine cardiac ventricular muscle reported as maximum % change for conduction time(CT) at 0.1-30 uM concentration range; Minimal (<10% decrease or increase in CT).; assay type: functional, Canis lupus familiaris, Muscle tissue; method in brief: as §1
[31] = test system: Canis familiaris; assay: Left ventricular refractory period was determined by intraduodenal administration of 10 mg/kg (low dose) of compound in anesthetized dogs. Value was reported for experiment 2; assay type: functional, Canis lupus familiaris, Cardiac ventricle; method in brief: as §4

**Q.** For `Cl.O=C(CCC1C(=O)C2CCN1CC2)c1ccc(Cl)cc1` (stereo unspecified), which FRP [1] is on record?
**A.** The FRP was 17%.

**Q.** What about the FRP [2] of the same compound?
**A.** The FRP was 10%.

**Q.** What about the Vmax [3] of the same compound?
**A.** The Vmax was < 10%.

**Q.** What about the CT [4] of the same compound?
**A.** Its CT is 14%.

**Q.** What about the FRP [5] of the same compound?
**A.** Its FRP is -9%.

**Q.** And the HR [6]?
**A.** The HR was -18%.

**Q.** And the CT [7]?
**A.** Its CT is <10%.

**Q.** What about the Mean blood pressure [8] of the same compound?
**A.** Its Mean blood pressure is -5%.

**Q.** What about the “LV FRP” value [9] of the same compound?
**A.** Its value is 15%.

**Q.** And the CT [10]?
**A.** The CT was <10%.

**Q.** What about the Vmax [11] of the same compound?
**A.** Its Vmax is -10%.

**Q.** What about the FRP [12] of the same compound?
**A.** The FRP was 22%.

**Q.** What about the Mean blood pressure [13] of the same compound?
**A.** Its Mean blood pressure is 0%.

**Q.** What about the CT [14] of the same compound?
**A.** Its CT is 4%.

**Q.** And the Mean blood pressure [15]?
**A.** Its Mean blood pressure is 18%.

**Q.** What about the APD95 [16] of the same compound?
**A.** Its APD95 is 13%.

**Q.** And the APD95 [17]?
**A.** Its APD95 is 5%.

**Q.** What about the HR [18] of the same compound?
**A.** Its HR is -13%.

**Q.** What about the CT [19] of the same compound?
**A.** The CT was 5%.

**Q.** And the CT [20]?
**A.** Its CT is <10%.

**Q.** And the HR [21]?
**A.** Its HR is -21%.

**Q.** And the HR [22]?
**A.** Its HR is -15%.

**Q.** What about the APD95 [23] of the same compound?
**A.** Its APD95 is 14% and 12%.

**Q.** And the Mean blood pressure [24]?
**A.** Its Mean blood pressure is 23%.

**Q.** And the FRP [25]?
**A.** The FRP was 15%.

**Q.** What about the Vmax [26] of the same compound?
**A.** Its Vmax is -26% and -18%.

**Q.** And the “LV FRP” value [27]?
**A.** Its value is 15%.

**Q.** And the CT [28]?
**A.** The CT was 13%.

**Q.** What about the “LV FRP” value [29] of the same compound?
**A.** The value was 6%.

**Q.** And the CT [30]?
**A.** Its CT is <10%.

**Q.** And the “LV FRP” value [31]?
**A.** The value was 12%.
